Test results reported in the RNAGym collection of RNA variant scans (doi:10.1002/anie.201605470).

B1: Osa-1-4 twister ribozyme (parent)
chain: CCGCCUAACACUGCCAAUGCCGGUCCCAAGCCCGGAUAAAAGUGGAGGGGGCGG

Variants of: B1
Test: self-cleavage, relative activity (ratio to wild type); higher = more cleavage; co-transcriptional
Summary of the method: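 A DNA template for a 54-nucleotide Oryza sativa twister ribozyme was synthesised with 97 % wild-type base and 1 % of each other base at the 48 positions downstream of the cleavage site. It was transcribed in vitro for 2 h at 37 °C, allowing co-transcriptional self-cleavage, then reverse-transcribed with a template-switching oligonucleotide, PCR-amplified and deep-sequenced. Cleavage status was scored from reads with or without upstream sequence. Relative activity is fraction cleaved normalised to wild type.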

Variant	self-cleavage
CCGCCUAACACUGCCAAUGCCGGUCCCAAGCCCGUACAAAAGUGGAGGGGGCGG [G35U U37C]	0.94
CCGCCUAACACUGCCAAUGCCGGUCCCAAGCCCGUAGAAAAGUGGAGGGGGCGG [G35U U37G]	0.89
CCGCCUAACACUGCCAAUGCCGGUCCCAAGCCCGUAAAAAAGUGGAGGGGGCGG [G35U U37A]	0.92
CCGCCUAACACUGCCAAUGCCGGUCCCAAUCCCGGCUAAAAGUGGAGGGGGCGG [A36C G30U]	0.03
CCGCCUAACACUGCCAAUGCCGGUCCCAAACCCGGCUAAAAGUGGAGGGGGCGG [A36C G30A]	0.02
CCGCCUAACACUGCCAAUGCCGGUCCCAACCCCGGCUAAAAGUGGAGGGGGCGG [A36C G30C]	0.05
CCGCCUAACACUGCCAAUGCCGGGCCCAAGCCCGUAUAAAAGUGGAGGGGGCGG [G35U U24G]	0.03
CCGCCUAACACUGCCAAUGCCGGCCCCAAGCCCGUAUAAAAGUGGAGGGGGCGG [G35U U24C]	0.08
CCGCCUAACACUGCCAAUGCCGGACCCAAGCCCGUAUAAAAGUGGAGGGGGCGG [G35U U24A]	0.2
CCGCCUAACACUGCUAAUGCCGGUCCCAAGCCCGGCUAAAAGUGGAGGGGGCGG [A36C C15U]	0.12
CCGCCUAACACUGCGAAUGCCGGUCCCAAGCCCGGCUAAAAGUGGAGGGGGCGG [A36C C15G]	0.25
CCGCCUAACACUGCAAAUGCCGGUCCCAAGCCCGGCUAAAAGUGGAGGGGGCGG [A36C C15A]	0.24
CCGCCUAACACUGCCAAUGCCGGUCCCAAGCCAGGCUAAAAGUGGAGGGGGCGG [A36C C33A]	0.06
CCGCCUAACACUGCCAAUGCCGGUCCCAAGCCGGGCUAAAAGUGGAGGGGGCGG [A36C C33G]	0.04
CCGCCUAACACUGCCAAUGCCGGUCCCAAGCCUGGCUAAAAGUGGAGGGGGCGG [A36C C33U]	0.13
CCGCCUAACACUGUCAAUGCCGGUCCCAAGCCCGGCUAAAAGUGGAGGGGGCGG [A36C C14U]	0.09
CCGCCUAACACUGACAAUGCCGGUCCCAAGCCCGGCUAAAAGUGGAGGGGGCGG [A36C C14A]	0.06
CCGCCUAACACUGGCAAUGCCGGUCCCAAGCCCGGCUAAAAGUGGAGGGGGCGG [A36C C14G]	0.06
CCGCCUAACACUGCCAAUGCCAGUCCCAAGCCCGGCUAAAAGUGGAGGGGGCGG [A36C G22A]	0.6
CCGCCUAACACUGCCAAUGCCCGUCCCAAGCCCGGCUAAAAGUGGAGGGGGCGG [A36C G22C]	0.08
CCGCCUAACACUGCCAAUGCCUGUCCCAAGCCCGGCUAAAAGUGGAGGGGGCGG [A36C G22U]	0.35
CCGCCUAACACUGCCAAUGCCGGUCCAAAGCCCGGCUAAAAGUGGAGGGGGCGG [A36C C27A]	0.07
CCGCCUAACACUGCCAAUGCCGGUCCGAAGCCCGGCUAAAAGUGGAGGGGGCGG [A36C C27G]	0.05
CCGCCUAACACUGCCAAUGCCGGUCCUAAGCCCGGCUAAAAGUGGAGGGGGCGG [A36C C27U]	0.09
CCGCCUAACACUUCCAAUGCCGGUCCCAAGCCCGGCUAAAAGUGGAGGGGGCGG [A36C G13U]	0.02

Variant	self-cleavage
CCGCCUAACACUACCAAUGCCGGUCCCAAGCCCGGCUAAAAGUGGAGGGGGCGG [A36C G13A]	0.04
CCGCCUAACACUCCCAAUGCCGGUCCCAAGCCCGGCUAAAAGUGGAGGGGGCGG [A36C G13C]	0.03
CCGCCUAACACUGCCAAUGCCGGUCCCAAGCCCGGCUAAAAGUGGUGGGGGCGG [A36C A46U]	0.05
CCGCCUAACACUGCCAAUGCCGGUCCCAAGCCCGGCUAAAAGUGGGGGGGGCGG [A36C A46G]	0.06
CCGCCUAACACUGCCAAUGCCGGUCCCAAGCCCGGCUAAAAGUGGCGGGGGCGG [A36C A46C]	0.07
CCGCCUAACACUGCCAAUGCCGGUCCCAAGCCCGUAUAAAAGGGGAGGGGGCGG [G35U U43G]	0.12
CCGCCUAACACUGCCAAUGCCGGUCCCAAGCCCGUAUAAAAGAGGAGGGGGCGG [G35U U43A]	0.44
CCGCCUAACACUGCCAAUGCCGGUCCCAAGCCCGUAUAAAAGCGGAGGGGGCGG [G35U U43C]	0.21
CCGCCUAACACUGCCAAUGCCGGUCCCAAGCCCGGCUACAAGUGGAGGGGGCGG [A36C A39C]	0.15
CCGCCUAACACUGCCAAUGCCGGUCCCAAGCCCGGCUAUAAGUGGAGGGGGCGG [A36C A39U]	0.15
CCGCCUAACACUGCCAAUGCCGGUCCCAAGCCCGGCUAGAAGUGGAGGGGGCGG [A36C A39G]	0.2
CCGCCUAACACUGCCAAUGCCGGUCCCAAGCCCGUAUAAAAGUGGAGGGGGCGA [G35U G54A]	0.8
CCGCCUAACACUGCCAAUGCCGGUCCCAAGCCCGUAUAAAAGUGGAGGGGGCGU [G35U G54U]	0.8
CCGCCUAACACUGCCAAUGCCGGUCCCAAGCCCGUAUAAAAGUGGAGGGGGCGC [G35U G54C]	0.77
CCGCCUAACACUGCCAAUGCCGGUCCCAAGCCCGGCUAAAUGUGGAGGGGGCGG [A36C A41U]	0.91
CCGCCUAACACUGCCAAUGCCGGUCCCAAGCCCGGCUAAACGUGGAGGGGGCGG [A36C A41C]	0.6
CCGCCUAACACUGCCAAUGCCGGUCCCAAGCCCGGCUAAAGGUGGAGGGGGCGG [A36C A41G]	0.13
CCGCCUAACACUGCCAAUGCCGGUCCCAAGCCCGGCUAACAGUGGAGGGGGCGG [A36C A40C]	0.05
CCGCCUAACACUGCCAAUGCCGGUCCCAAGCCCGGCUAAGAGUGGAGGGGGCGG [A36C A40G]	0.12
CCGCCUAACACUGCCAAUGCCGGUCCCAAGCCCGGCUAAUAGUGGAGGGGGCGG [A36C A40U]	0.13
CCGCCUAACACUGCCAACGCCGGUCCCAAGCCCGUAUAAAAGUGGAGGGGGCGG [G35U U18C]	0.5
CCGCCUAACACUGCCAAAGCCGGUCCCAAGCCCGUAUAAAAGUGGAGGGGGCGG [G35U U18A]	0.8
CCGCCUAACACUGCCAAGGCCGGUCCCAAGCCCGUAUAAAAGUGGAGGGGGCGG [G35U U18G]	0.77
CCGCCUAACACUGCCAAUGCGGGUCCCAAGCCCGGCUAAAAGUGGAGGGGGCGG [A36C C21G]	0.05
CCGCCUAACACUGCCAAUGCUGGUCCCAAGCCCGGCUAAAAGUGGAGGGGGCGG [A36C C21U]	0.46

Variant	self-cleavage
CCGCCUAACACUGCCAAUGCAGGUCCCAAGCCCGGCUAAAAGUGGAGGGGGCGG [A36C C21A]	0.54
CCGCCUAACACUGCCAAUGCCGGUCCCAAGCCCGGCUGAAAGUGGAGGGGGCGG [A36C A38G]	0.54
CCGCCUAACACUGCCAAUGCCGGUCCCAAGCCCGGCUCAAAGUGGAGGGGGCGG [A36C A38C]	0.81
CCGCCUAACACUGCCAAUGCCGGUCCCAAGCCCGGCUUAAAGUGGAGGGGGCGG [A36C A38U]	0.79
CCGCCUAACACUGCCAAUGCCGGUCCCAAGCUCGGCUAAAAGUGGAGGGGGCGG [A36C C32U]	0.07
CCGCCUAACACUGCCAAUGCCGGUCCCAAGCGCGGCUAAAAGUGGAGGGGGCGG [A36C C32G]	0.06
CCGCCUAACACUGCCAAUGCCGGUCCCAAGCACGGCUAAAAGUGGAGGGGGCGG [A36C C32A]	0.06
CCGCCUAAAACUGCCAAUGCCGGUCCCAAGCCCGGCUAAAAGUGGAGGGGGCGG [A36C C9A]	0.08
CCGCCUAAUACUGCCAAUGCCGGUCCCAAGCCCGGCUAAAAGUGGAGGGGGCGG [A36C C9U]	0.21
CCGCCUAAGACUGCCAAUGCCGGUCCCAAGCCCGGCUAAAAGUGGAGGGGGCGG [A36C C9G]	0.11
CCGCCUAACACUGCCAAUGCCGGUCCCAAGCCCCGCUAAAAGUGGAGGGGGCGG [A36C G34C]	0.39
CCGCCUAACACUGCCAAUGCCGGUCCCAAGCCCAGCUAAAAGUGGAGGGGGCGG [A36C G34A]	0.88
CCGCCUAACACAGCCAAUGCCGGUCCCAAGCCCGUAUAAAAGUGGAGGGGGCGG [G35U U12A]	0.47
CCGCCUAACACCGCCAAUGCCGGUCCCAAGCCCGUAUAAAAGUGGAGGGGGCGG [G35U U12C]	0.37
CCGCCUAACACGGCCAAUGCCGGUCCCAAGCCCGUAUAAAAGUGGAGGGGGCGG [G35U U12G]	0.08
CCGCCUAACACUGCCAAUGACGGUCCCAAGCCCGGCUAAAAGUGGAGGGGGCGG [A36C C20A]	0.81
CCGCCUAACACUGCCAAUGUCGGUCCCAAGCCCGGCUAAAAGUGGAGGGGGCGG [A36C C20U]	0.88
CCGCCUAACACUGCCAAUGGCGGUCCCAAGCCCGGCUAAAAGUGGAGGGGGCGG [A36C C20G]	0.09
CCGCCUAACACUGCCAAUGCCGUUCCCAAGCCCGGCUAAAAGUGGAGGGGGCGG [A36C G23U]	0.05
CCGCCUAACACUGCCAAUGCCGAUCCCAAGCCCGGCUAAAAGUGGAGGGGGCGG [A36C G23A]	0.09
CCGCCUAACACUGCCAAUGCCGCUCCCAAGCCCGGCUAAAAGUGGAGGGGGCGG [A36C G23C]	0.03
CCGCCUGACACUGCCAAUGCCGGUCCCAAGCCCGGCUAAAAGUGGAGGGGGCGG [A36C A7G]	0.11
CCGCCUUACACUGCCAAUGCCGGUCCCAAGCCCGGCUAAAAGUGGAGGGGGCGG [A36C A7U]	0.05
CCGCCUCACACUGCCAAUGCCGGUCCCAAGCCCGGCUAAAAGUGGAGGGGGCGG [A36C A7C]	0.05
CCGCCUAACACUGCCAAUGCCGGUCCCAAGCCCGUAUAAAAGUGGAGGGGGCUG [G35U G53U]	0.17

Variant	self-cleavage
CCGCCUAACACUGCCAAUGCCGGUCCCAAGUCCGGCUAAAAGUGGAGGGGGCGG [A36C C31U]	0.1
CCGCCUAACACUGCCAAUGCCGGUCCCAAGACCGGCUAAAAGUGGAGGGGGCGG [A36C C31A]	0.03
CCGCCUAACACUGCCAAUGCCGGUCCCAAGGCCGGCUAAAAGUGGAGGGGGCGG [A36C C31G]	0.04
CCGCCUAACACUGCCAAUGCCGGUCGCAAGCCCGGCUAAAAGUGGAGGGGGCGG [A36C C26G]	0.06
CCGCCUAACACUGCCAAUGCCGGUCACAAGCCCGGCUAAAAGUGGAGGGGGCGG [A36C C26A]	0.03
CCGCCUAACACUGCCAAUGCCGGUCUCAAGCCCGGCUAAAAGUGGAGGGGGCGG [A36C C26U]	0.12
CCGCCUAACACUGCCAAUACCGGUCCCAAGCCCGGCUAAAAGUGGAGGGGGCGG [A36C G19A]	0.76
CCGCCUAACACUGCCAAUCCCGGUCCCAAGCCCGGCUAAAAGUGGAGGGGGCGG [A36C G19C]	0.56
CCGCCUAACACUGCCAAUUCCGGUCCCAAGCCCGGCUAAAAGUGGAGGGGGCGG [A36C G19U]	0.82
CCGCCUAUCACUGCCAAUGCCGGUCCCAAGCCCGGCUAAAAGUGGAGGGGGCGG [A36C A8U]	0.09
CCGCCUACCACUGCCAAUGCCGGUCCCAAGCCCGGCUAAAAGUGGAGGGGGCGG [A36C A8C]	0.06
CCGCCUAGCACUGCCAAUGCCGGUCCCAAGCCCGGCUAAAAGUGGAGGGGGCGG [A36C A8G]	0.14
CCGCCUAACAUUGCCAAUGCCGGUCCCAAGCCCGGCUAAAAGUGGAGGGGGCGG [A36C C11U]	0.26
CCGCCUAACAAUGCCAAUGCCGGUCCCAAGCCCGGCUAAAAGUGGAGGGGGCGG [A36C C11A]	0.11
CCGCCUAACAGUGCCAAUGCCGGUCCCAAGCCCGGCUAAAAGUGGAGGGGGCGG [A36C C11G]	0.08
CCGCCUAACACUGCCAAUGCCGGUCCCAAGCCCGGCUAAAAGUGGAGGGGGAGG [A36C C52A]	0.37
CCGCCUAACACUGCCAAUGCCGGUCCCAAGCCCGGCUAAAAGUGGAGGGGGGGG [A36C C52G]	0.51
CCGCCUAACACUGCCAAUGCCGGUCCCAAGCCCGGCUAAAAGUGGAGGGGGUGG [A36C C52U]	0.82
CCGCCUAACACUGCCAAUGCCGGUGCCAAGCCCGGCUAAAAGUGGAGGGGGCGG [A36C C25G]	0.04
CCGCCUAACACUGCCAAUGCCGGUUCCAAGCCCGGCUAAAAGUGGAGGGGGCGG [A36C C25U]	0.1
CCGCCUAACACUGCCAAUGCCGGUACCAAGCCCGGCUAAAAGUGGAGGGGGCGG [A36C C25A]	0.06
CCGCCUAACACUGCCAAUGCCGGUCCCAAGCCCGGCUAAAAGUGGAGGGGGCGG [A36C]	0.86
